From PubChem BioAssay
Hits are enriched below; roughly 3% of the tested compounds scored in any of these assays.
SENP7 inh: inhibitors of human SENP7 protease; recombinant SENP7, Z-RLRGG-aminoluciferin luminescence, 40 min; AID 434973; inhibition, % at 5 µM; 330,000 tested, 1.5% active; Q9BQF6;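 active = inhibition above about 50% at the single test dose, limit read from the data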;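 note: plate controls were DMSO with enzyme for no effect and no enzyme buffer wells for full effect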
UBC13 polyUb: inhibitors of human UBC13 polyubiquitin chain formation; inhibition, % at 20 µM; TR-FRET; P61088; 330,000 tested, 0.47% active; in the data active = inhibition above about 45%, passing the limit was not always enough; inconclusive = no clear call, values can overlap the other calls
Apaf-1 inh: human Apaf-1 inhibition | O14727 | reconstituted apoptosome caspase-3 activity, DEVD-Rh110 fluorescence | inhibition, % at 20 µM | 330,000 tested, 0.71% active | AID 489030; active = inhibition of at least 40% at 20 µM;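 note: plate controls were DMSO wells for no effect and DEVD-CHO caspase inhibitor wells for full effect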
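Material: reconstituted apoptosome with Apaf-1, cytochrome c, caspase-9, procaspase-3, dATP. Technique: Rh110 fluorescence intensity. Buffer or medium: pH 7.5 Hepes buffer with CHAPS, BSA, DTT. Times: 30 min plus 50 min, RT.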
SENP8 block-1: SENP8 (human) protease inhibition; recombinant SENP8, Nedd8 substrate fluorescence; inhibition, % at 20 µM; 360,000 tested, 0.64% active; AID 602440; in the data active = inhibition mostly above about 40%, no sharp cut-off; inactive = mostly below about 27%
SENP8 block-2: SENP8 protease inhibition; purified SENP8, Z-RLRGG-aminoluciferin cleavage, luminescence; Q96LD8; 330,000 tested, 1.2% active; inhibition, % at 10 µM; in the data active = inhibition above about 50%
SENP6 block: inhibitors of human SENP6 protease; Q9GZR1; Recombinant SENP6 catalytic domain, aminoluciferin luminescence; inhibition, % at 10 µM; 330,000 tested, 1.8% active; AID 2599;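 active = inhibition above about 50% at the single tested dose, limit read from the data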;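 note: plate controls were DMSO wells with enzyme for no effect and DMSO wells lacking enzyme for full effect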
SENP8 confirm: confirmation of human SENP8 protease inhibitors. AID 488912. inhibition, % at 12.5 µM. shares compounds with SENP7 inh. 6,200 tested, 40% active. Recombinant SENP8, Z-RLRGG-aminoluciferin luminescence, 60 min;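 active = mean inhibition across replicates above about 50%, limit read from the data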
SENP6 conf: human SENP6 inhibition, confirmed; shares compounds with SENP7 inh; recombinant SENP6, Z-RLRGG-aminoluciferin luminescence; inhibition, % at 12.5 µM; 6,200 tested, 58% active; AID 488915
SENP7 conf: confirmation of human SENP7 protease inhibitors; shares compounds with SENP7 inh; recombinant SENP7, Z-RLRGG-aminoluciferin luminescence, 40 min; inhibition, % at 12.5 µM; 6,200 tested, 69% active
Casp3 SENP sel: selectivity test for SENP inhibitors: human caspase-3 inhibition; shares compounds with SENP7 inh; purified caspase-3, Z-DEVD-aminoluciferin luminescence, 60 min; inhibition, % at 12.5 µM; 6,200 tested, 60% active; AID 488918;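 active = mean inhibition above about 50%, limit read from the data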;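 note: plate controls were enzyme with DMSO for no effect and wells without caspase-3 for full effect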
Luc interf: interferes with luciferase luminescence in SENP counter-screen; Pre-incubated SENP8/Z-RLRGG-aminoluciferin, luciferase luminescence interference; 6,200 tested, 39% active; shares compounds with SENP7 inh; AID 488919; inhibition, % at 12.5 µM;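 active = mean inhibition above about 50% when retested at one dose, limit read from the data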;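 note: plate controls were DMSO wells with completed reaction for no effect and substrate without enzyme for full effect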
The depositor's hits bear a star; ? = inconclusive; / = not tested or not shown.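 Rule for the calls, unless noted: active = mean inhibition above about 50% in the one-dose retest (limit read from the data); inactive = the rest.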

SMILES	SENP7 inh	UBC13 polyUb	Apaf-1 inh	SENP8 block-1	SENP8 block-2	SENP6 block	SENP8 confirm	SENP6 conf	SENP7 conf	Casp3 SENP sel	Luc interf
O=C(/C=C/c1ccco1)Nc1cccnc1Cl	54*	-11	-13	-2	48	58*	58*	56*	86*	85*	63*
COc1cc(/C=C(\C#N)c2nc3ccccc3o2)ccc1O	80*	-491	11	-53	90*	95*	94*	94*	99*	86*	41
O=C1NC(=O)/C(=C/c2ccc(-c3cccc([N+](=O)[O-])c3)o2)S1	55*	-23	-4	27	66*	86*	78*	60*	43	21	15
Cn1cccc1C(=O)N/N=C/c1c(Cl)cccc1Cl	83*	0	3	4	76*	79*	83*	82*	72*	91*	26
CC(C)NC(=O)N(C)C[C@H]1Oc2cc(C#Cc3ccc(F)cc3)ccc2S(=O)(=O)N([C@H](C)CO)C[C@H]1C	/	/	/	-11	/	/	/	/	/	/	/
COc1cccc(C(O)c2nc(-c3cccc(C#N)c3)cs2)c1 (centres undefined)	/	/	/	16	/	/	/	/	/	/	/
COc1cc(N=C2C(=O)N3c4c(cccc42)C(C)=CC3(C)C)cc(OC)c1	9	-4	16	19	-2	2	/	/	/	/	/
Cc1cc(C(=O)Nc2ccc(N3CCCC3)c(Cl)c2)ccc1[N+](=O)[O-]	52*	-15	22	24	12	60*	2	20	65*	38	16
CCOP(=O)(OCC)C(Nc1ccccn1)c1ccc(F)cc1 (centres undefined)	-2	-2	-8	15	4	-5	/	/	/	/	/
O=C(O)/C=C/C(=O)Nc1ccc2c(c1)C(=O)c1ccccc1C2=O	53*	-7	-6	17	47	78*	73*	67*	85*	25	79*
Cc1ccccc1/C(N)=N/OC(=O)c1ccc(F)cc1	81*	13	1	10	61*	74*	70*	72*	93*	90*	75*
CC(=O)N(C)c1ccc(N=Nc2c(C)[nH]n(C(N)=S)c2=O)cc1	85*	-13	0	18	78*	78*	86*	87*	98*	96*	90*
COc1cccc(-c2nc3ccc([N+](=O)[O-])cc3o2)c1	95*	-2	-32	0	43	0	49	56*	73*	49	8
O=c1c2c(nc3cc(-c4cccc(Cl)c4)[nH]n13)CCC2	57*	9	-9	-270	45	50*	-25	-11	12	20	-8
CCCCNC(=O)C1(C)CCCCN1CC(=O)c1ccc(OC)cc1 (centres undefined)	/	/	/	-32	/	/	/	/	/	/	/
Cc1cc(C)cc(Cn2cc(CN3CC(N4CCN(Cc5ccccc5F)CC4)CS3(=O)=O)nn2)c1 (centres undefined)	/	/	/	12	/	/	/	/	/	/	/
COC(=O)[C@@]12C[C@@H](CC(=O)NCc3ccc(OC)c(OC)c3)C(=O)N(Cc3cccc4ccccc34)C1=CCC(C)(C)C2	/	/	/	10	/	/	/	/	/	/	/
Cc1nc(/C(N)=N/OC(=O)c2ccccc2Cl)c(C(F)(F)F)o1	88*	-2	-2	-2	80*	83*	88*	88*	98*	95*	88*
COc1cc(OC)cc(-c2nc3cc(C)ccc3o2)c1	98*	10	16	-39	94*	97*	95*	97*	101*	94*	93*
CC(C)c1ccc(OCc2ccc(C(=O)N(C)C)o2)cc1	-8	-1	2	-5	-13	-18	/	/	/	/	/
Cc1c(C(=O)O)oc2ccc(S(=O)(=O)N3CCC(C)CC3)cc12	3	-7	-8	13	-2	-3	/	/	/	/	/
O=C(CSC(=S)N1CCCC1)c1ccccc1	54*	-6	2	-9	28	64*	52*	52*	78*	70*	56*
CCn1c(SCc2ccccc2Cl)nc2ccccc21	17	2	26	32	17	59*	42	44	71*	27	20
CC(=O)c1ccc(NC(=O)c2cnn3ccccc23)cc1	37	-1	2	-20	27	56*	33	32	73*	73*	60*
Cn1cccc1/C=N/NC(=O)c1sc2cc(Cl)ccc2c1Cl	-1	-3	2	/	-7	-7	/	/	/	/	/
SMILES	SENP7 inh	UBC13 polyUb	Apaf-1 inh	SENP8 block-1	SENP8 block-2	SENP6 block	SENP8 confirm	SENP6 conf	SENP7 conf	Casp3 SENP sel	Luc interf
Cc1ccccc1N=C/C=C1/C=C(c2ccccc2)OC(C)(C)O1	-10	-13	8	7	-8	-19	/	/	/	/	/
COc1cccc(Nc2nc(-c3sc(NC(=O)c4ccccc4)nc3C)cs2)c1	40	12	8	-88	35	59*	12	11	20	37	12
COc1ccc(-c2cc(C(=O)Nc3ccc(OC)c(OC)c3)[nH]n2)c(C)c1	/	/	/	16	/	/	/	/	/	/	/
Cc1ccc(-c2noc(-c3ccccc3F)n2)cc1	97*	5	4	7	76*	96*	73*	95*	101*	85*	68*
Cc1nc2oc3ccc(F)cc3c(=O)c2cc1C(=O)O	20	-2	4	-29	6	17	/	/	/	/	/
Cc1nc(-c2ccc(Cl)cc2)sc1C(=O)O	77*	-5	-10	1	85*	81*	95*	95*	101*	88*	93*
O=C(Nc1cccc(C(F)(F)F)c1)Nc1nnc([C@@H]2C[C@H](O)[C@@H](CO)O2)s1	/	/	/	-15	/	/	/	/	/	/	/
COc1ccc(/C=C/C(=O)c2ccc(O)cc2)cc1CN1CCOCC1	-5	-13	11	-21	-4	-6	/	/	/	/	/
CCOC(=O)C1=C(COC(=O)c2sccc2C)NC(=O)NC1C (centres undefined)	3	5	-6	13	-7	-11	/	/	/	/	/
O=[N+]([O-])c1cc(/C=N/N2CCOCC2)cs1	1	-4	-3	16	-9	-40	/	/	/	/	/
Cc1ccc2nc(-c3cccc(Br)c3)c(Cc3ccccn3)n2c1	/	/	/	-288	/	/	/	/	/	/	/
O=[N+]([O-])c1ccc(N/N=C/c2ccccc2O)cc1	50	-71	14	-84	58*	70*	-2	41	83*	26	19
